Source: PubChem BioAssay (Broad Institute)
INS-1E rescue = rescue of cytokine-induced death in INS-1E beta cells. protection from cytokine-induced ATP loss, % at 10 µM. INS-1E cytokine-induced death, ATP luminescence, 48 h; normalised: neutral wells 0, positive control 100. hit rate 0.1% among 20,000. AID 488910;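 active means mean replicate protection from cytokine-induced ATP loss at least 50% and at least 75% of replicates each reaching 50%; inconclusive means meets only one of the two criteria, mean or replicate share; inactive means fails both the mean and replicate share criteria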
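Assay system: INS-1E rat insulinoma cells. Amount: 8000 cells per well. Medium: phenol-red-free RPMI with 5% fetal bovine serum. Reagent: IL-1β, TNF-α and IFN-γ cytokine mix. Doses: one compound concentration, pin transfer. Schedule: 48 h co-treatment, 10 min post-lysis read. Detection: CellTiter-Glo luminescence measuring cellular ATP.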
T cruzi HTS = blocks T. cruzi growth inside host cells; activity score (inhibition), % at 5.01 µM; AID 651903; hit rate 4.9% among 22,000; intracellular Trypanosoma cruzi in host cells, plate reader; in the data active means activity score above about 55%; inconclusive means no clear call, values can overlap the other calls;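 further: parasites and compound incubated about four days before reading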
A1 apoptosis 2 = A1 inhibition read as caspase activation. MEF A1-2A-BIM cells, caspase-Glo luminescence, 3 h; percent of clofoctol response, DMSO zero. caspase activation, % (no concentration beside the values). 24,000 tested, under 10 active; in the data active means caspase activation above about 5.9%; inconclusive means no clear call, values can overlap the other calls; inactive means below about 2.2%
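Evaluation: Caspase-3/7 activity from luminescence increase | Assay system: A1-2A-BIM mouse embryonic fibroblasts | Quantity: 2500 MEF cells/well | Medium: RPMI-1640 plus 10% FBS | Detection: Caspase-Glo 3/7 luminescence, 1 h at room temperature | Dosing: 50 nL compound per well, pinned | Timing: Cells settled overnight, compound exposure 3 h at 37 °C, 5% CO2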
A number is an active result; 0 = inactive; ? = inconclusive; - = no result shown. The sample as a whole holds a higher share of hits than the screen did.

SMILES	INS-1E rescue	T cruzi HTS	A1 apoptosis 2
COc1ccc(NC(=O)Nc2ccc3c(c2)CC(=O)N([C@H](C)CO)C[C@H](C)[C@@H](CN(C)Cc2ccc(-c4ccccc4)cc2)O3)cc1	-	-	0
Cc1ccc(S(=O)(=O)N(C)C[C@@H]2Oc3c(NC(=O)c4ccc(-c5nccs5)cc4)cccc3C(=O)N([C@H](C)CO)C[C@@H]2C)cc1	0	71.1	0
C[C@H]1CN([C@@H](C)CO)C(=O)c2cccc(NC(=O)c3nc4ccccc4s3)c2O[C@H]1CN(C)Cc1ccc(C(=O)Nc2ccccc2N)cc1	0	79	0
C[C@H]1CN([C@@H](C)CO)C(=O)c2cccc(NS(=O)(=O)c3cccs3)c2O[C@H]1CN(C)S(=O)(=O)c1ccccc1	0	0	-
C[C@H]1CN([C@@H](C)CO)C(=O)Cc2cc(NS(=O)(=O)c3ccc(Cl)cc3)ccc2O[C@@H]1CN(C)Cc1ccc(C(F)(F)F)cc1	0	72	-
C[C@@H]1CN([C@H](C)CO)C(=O)c2cccc(NC(=O)c3ccc(-c4nccs4)cc3)c2O[C@H]1CN(C)Cc1ccccc1	0	0	0
COc1ccc(S(=O)(=O)Nc2ccc3c(c2)CC(=O)N([C@H](C)CO)C[C@@H](C)[C@H](CN(C)S(=O)(=O)c2ccc(OC)cc2)O3)cc1	0	0	0
C[C@H]1CCCCO[C@@H](CN(C)C(=O)Nc2ccc3c(c2)OCO3)[C@@H](C)CN([C@@H](C)CO)C(=O)c2cc(N(C)C)ccc2O1	-	-	0
C[C@@H]1CN([C@@H](C)CO)C(=O)Cc2cc(NC(=O)Nc3ccc(F)cc3)ccc2O[C@@H]1CN(C)Cc1ccc(-c2ccccc2)cc1	0	61	0
O=C(N/N=C/c1cc(O)ccc1Br)c1ccccc1O	0	0	0
Cc1cc(C(=O)Nc2cccc3c2O[C@@H](CN(C)Cc2ccc(-c4ccccc4)cc2)[C@H](C)CN([C@@H](C)CO)C3=O)n(C)n1	0	0	-
C[C@@H]1CN([C@H](C)CO)C(=O)Cc2cc(NC(=O)Cc3cn(C)c4ccccc34)ccc2O[C@@H]1CN(C)Cc1ccc(C(=O)O)cc1	0	0	0
C[C@H](CO)N1C[C@H](C)[C@@H](CN(C)CC2CCCCC2)Oc2ccc(NS(=O)(=O)c3ccc(Cl)cc3)cc2CC1=O	-	-	0
C[C@@H]1CCCCO[C@@H](CN(C)Cc2ccc(C(=O)O)cc2)[C@H](C)CN([C@@H](C)CO)C(=O)c2cc(NC(=O)Nc3ccccc3)ccc2O1	-	-	0
C[C@@H]1CCCCO[C@@H](CN(C)S(C)(=O)=O)[C@H](C)CN([C@@H](C)CO)C(=O)c2cc(NC(=O)Nc3cccc4ccccc34)ccc2O1	-	-	0
CC(C)NC(=O)Nc1ccc2c(c1)C(=O)N([C@H](C)CO)C[C@H](C)[C@H](CN(C)Cc1ccncc1)OCCCC[C@H](C)O2	-	-	0
C[C@H]1CN([C@@H](C)CO)C(=O)Cc2cc(NC(=O)Cc3cn(C)c4ccccc34)ccc2O[C@@H]1CN(C)Cc1ccc(-c2ccccc2)cc1	0	74	-
C[C@@H]1CN([C@@H](C)CO)C(=O)c2cccc(NC(=O)c3ccncc3)c2O[C@H]1CN(C)C(=O)Nc1ccccc1	0	0	0
C[C@@H]1CN([C@H](C)CO)C(=O)c2cc(NS(=O)(=O)c3cccs3)ccc2O[C@H]1CN(C)S(=O)(=O)c1ccc(F)cc1	-	0	-
C[C@@H]1CN([C@H](C)CO)C(=O)c2cc(N(C)C)ccc2O[C@@H]1CN(C)Cc1ccc(C(=O)Nc2ccccc2N)cc1	63	71	-
C[C@@H]1CN([C@@H](C)CO)C(=O)c2cccc(NC(=O)c3ccncc3)c2O[C@H]1CN(C)CC1CCCCC1	0	76	-
C[C@@H]1CN([C@@H](C)CO)C(=O)c2cccc(NC(=O)Nc3ccc(C(F)(F)F)cc3)c2O[C@H]1CN(C)Cc1ccc(Cl)c(Cl)c1	0	78	0
C[C@@H]1CN([C@H](C)CO)C(=O)c2cccc(NC(=O)c3ccncc3)c2O[C@H]1CN(C)Cc1ccccc1	0	80	-
Cc1noc(C)c1S(=O)(=O)Nc1cccc2c1O[C@@H](CN(C)Cc1ccc(C(=O)O)cc1)[C@@H](C)CN([C@@H](C)CO)C2=O	0	0	0
C[C@@H]1CN([C@@H](C)CO)C(=O)c2cccc(NC(=O)c3cnccn3)c2O[C@@H]1CN(C)Cc1ccc(Oc2ccccc2)cc1	0	0	0
SMILES	INS-1E rescue	T cruzi HTS	A1 apoptosis 2
O=C(CCCCCC(=O)N/N=C/c1ccc(O)cc1O)NO	-	-	0
C[C@H](CO)N1C[C@H](C)[C@H](CN(C)Cc2ccc(-c3ccccc3)cc2)Oc2c(NC(=O)NC3CCCCC3)cccc2C1=O	0	69	0
C[C@H]1CN([C@@H](C)CO)C(=O)Cc2cc(NC(=O)c3ccncc3)ccc2O[C@@H]1CN(C)Cc1ccc(C(=O)Nc2ccccc2N)cc1	0	0	0
C[C@@H]1CN([C@H](C)CO)C(=O)c2cccc(NC(=O)Nc3ccc(C(F)(F)F)cc3)c2O[C@@H]1CN(C)Cc1ccc(Cl)c(Cl)c1	0	85	0
COc1ccc(CN(C)C[C@H]2Oc3ccc(NC(=O)Nc4ccc(OC)cc4)cc3CC(=O)N([C@H](C)CO)C[C@@H]2C)cc1	-	-	0
C[C@@H]1CN([C@@H](C)CO)C(=O)c2cc(NC(=O)Nc3ccc4c(c3)OCO4)ccc2O[C@@H](C)CCCCO[C@H]1CN(C)Cc1ccc(C(F)(F)F)cc1	-	-	0
C[C@@H]1CN([C@@H](C)CO)C(=O)Cc2cc(NC(=O)Nc3ccc(C(F)(F)F)cc3)ccc2O[C@H]1CN(C)S(=O)(=O)c1ccc(Cl)cc1	-	-	0
C[C@@H]1CN([C@H](C)CO)C(=O)c2cccc(NC(=O)c3ccc(-c4nccs4)cc3)c2O[C@H]1CN(C)Cc1ccc(C(=O)O)cc1	0	0	0
C[C@@H]1CN([C@H](C)CO)C(=O)c2cc(NC(=O)Nc3ccc4c(c3)OCO4)ccc2O[C@H]1CN(C)Cc1ccc(Oc2ccccc2)cc1	-	0	-
C[C@H](CO)N1C[C@H](C)[C@@H](CN(C)Cc2ccncc2)Oc2c(NC(=O)c3ccncc3)cccc2C1=O	0	0	0
C[C@@H]1CN([C@H](C)CO)C(=O)c2cc(NC(=O)C3CC3)ccc2O[C@@H]1CN(C)C(=O)Nc1ccccc1	0	0	0
COc1ccc(S(=O)(=O)Nc2ccc3c(c2)C(=O)N([C@H](C)CO)C[C@H](C)[C@@H](CN(C)Cc2ccc(Cl)c(Cl)c2)OCCCC[C@@H](C)O3)cc1	0	73.0	0
C[C@@H]1CN([C@H](C)CO)C(=O)Cc2cc(NC(=O)Nc3ccc(F)cc3)ccc2O[C@H]1CN(C)Cc1ccc(Cl)c(Cl)c1	0	62	0
C[C@@H]1CN([C@@H](C)CO)C(=O)c2cccc(NC(=O)CCCCCC(=O)Nc3ccccc3N)c2O[C@H]1CN(C)CC1CC1	0	60	-
C[C@@H]1CN([C@H](C)CO)C(=O)c2cccc(NC(=O)C3CCOCC3)c2O[C@@H]1CN(C)C(=O)Nc1cccc2ccccc12	0	0	0
